Experimental data published in the M2OR odorant receptor database.
Numbering of substitutions follows the chain as printed.

Tests used:
Conditions in all cases: stereoisomer not certain
OR4K13 (Homo sapiens) = molecular target: T1, OR4K13 (Homo sapiens) (UniProt Q8NH42)
T1 sequence (whole entry): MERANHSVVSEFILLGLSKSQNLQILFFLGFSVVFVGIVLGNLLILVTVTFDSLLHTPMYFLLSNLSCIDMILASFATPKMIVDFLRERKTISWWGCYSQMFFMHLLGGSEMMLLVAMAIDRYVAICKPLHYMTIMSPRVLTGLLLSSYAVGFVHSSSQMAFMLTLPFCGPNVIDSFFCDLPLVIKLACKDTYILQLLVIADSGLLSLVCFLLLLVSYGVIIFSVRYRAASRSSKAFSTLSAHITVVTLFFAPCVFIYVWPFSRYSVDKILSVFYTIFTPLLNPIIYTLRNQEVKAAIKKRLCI
In short: (§1)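 Transient luciferase assays in mammalian cell lines were common, though methods varied by source. The values come from published papers and their supplementary material, with extra details from the original authors when needed. Responsive refers to a measured signal the original authors judged statistically different from baseline, and non-responsive (inactive) to the remainder.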

OR4K14 (Homo sapiens) = molecular target: T2, OR4K14 (Homo sapiens) (UniProt Q8NGD5)
T2 sequence (whole entry): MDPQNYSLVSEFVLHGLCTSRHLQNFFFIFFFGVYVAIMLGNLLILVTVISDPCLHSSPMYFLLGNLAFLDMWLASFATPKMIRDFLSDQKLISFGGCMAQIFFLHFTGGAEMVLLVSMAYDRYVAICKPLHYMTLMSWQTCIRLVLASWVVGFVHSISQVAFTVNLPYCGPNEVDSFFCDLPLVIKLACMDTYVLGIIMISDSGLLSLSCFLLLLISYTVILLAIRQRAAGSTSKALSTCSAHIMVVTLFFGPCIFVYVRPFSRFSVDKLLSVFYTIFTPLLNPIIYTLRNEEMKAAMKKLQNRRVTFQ
In short: as §1

OR4K15 (Homo sapiens) = molecular target: T3, OR4K15 (Homo sapiens) (UniProt Q8NH41)
T3 sequence (whole entry): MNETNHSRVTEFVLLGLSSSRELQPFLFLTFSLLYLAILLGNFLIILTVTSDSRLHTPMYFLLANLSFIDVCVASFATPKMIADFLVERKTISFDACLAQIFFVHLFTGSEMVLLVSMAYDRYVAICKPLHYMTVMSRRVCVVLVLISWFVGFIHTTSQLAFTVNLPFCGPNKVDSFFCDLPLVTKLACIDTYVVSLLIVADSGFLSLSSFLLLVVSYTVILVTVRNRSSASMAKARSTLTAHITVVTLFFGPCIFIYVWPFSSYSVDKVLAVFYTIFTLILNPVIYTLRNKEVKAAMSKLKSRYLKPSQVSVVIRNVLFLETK
In short: as §1

OR4K17 (Homo sapiens) = molecular target: T4, OR4K17 (Homo sapiens) (UniProt Q8NGC6)
T4 sequence (whole entry): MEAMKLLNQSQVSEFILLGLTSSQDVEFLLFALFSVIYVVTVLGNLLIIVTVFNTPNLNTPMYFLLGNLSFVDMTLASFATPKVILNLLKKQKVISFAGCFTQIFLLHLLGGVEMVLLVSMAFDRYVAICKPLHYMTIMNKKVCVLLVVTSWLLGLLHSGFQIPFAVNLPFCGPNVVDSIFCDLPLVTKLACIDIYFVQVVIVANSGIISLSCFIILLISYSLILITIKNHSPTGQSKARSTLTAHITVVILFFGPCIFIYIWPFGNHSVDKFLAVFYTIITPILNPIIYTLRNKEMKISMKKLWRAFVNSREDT
In short: as §1

OR4K2 (Homo sapiens) = molecular target: T5, OR4K2 (Homo sapiens) (UniProt Q8NGD2)
T5 sequence (whole entry): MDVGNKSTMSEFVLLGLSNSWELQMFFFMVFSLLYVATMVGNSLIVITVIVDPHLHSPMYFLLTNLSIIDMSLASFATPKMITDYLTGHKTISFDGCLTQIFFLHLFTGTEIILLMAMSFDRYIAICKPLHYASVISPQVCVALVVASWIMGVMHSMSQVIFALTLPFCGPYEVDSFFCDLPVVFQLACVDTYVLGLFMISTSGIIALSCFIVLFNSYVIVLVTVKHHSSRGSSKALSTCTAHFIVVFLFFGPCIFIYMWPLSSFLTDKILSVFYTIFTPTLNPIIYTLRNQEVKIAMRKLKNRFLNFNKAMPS
In short: as §1

OR4K5 (Homo sapiens) = molecular target: T6, OR4K5 (Homo sapiens) (UniProt Q8NGD3)
T6 sequence (whole entry): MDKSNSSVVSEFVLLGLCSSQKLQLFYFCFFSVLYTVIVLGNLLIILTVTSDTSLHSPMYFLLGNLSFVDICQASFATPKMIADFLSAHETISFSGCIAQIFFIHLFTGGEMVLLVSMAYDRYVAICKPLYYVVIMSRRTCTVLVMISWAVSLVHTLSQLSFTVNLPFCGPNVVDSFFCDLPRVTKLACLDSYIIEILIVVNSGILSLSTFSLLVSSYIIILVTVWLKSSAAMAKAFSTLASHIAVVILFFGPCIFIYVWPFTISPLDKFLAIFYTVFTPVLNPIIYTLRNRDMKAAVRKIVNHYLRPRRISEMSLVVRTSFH
In short: as §1

OR4L1 (Homo sapiens) = molecular target: T7, OR4L1 (Homo sapiens) (UniProt Q8NH43)
T7 sequence (whole entry): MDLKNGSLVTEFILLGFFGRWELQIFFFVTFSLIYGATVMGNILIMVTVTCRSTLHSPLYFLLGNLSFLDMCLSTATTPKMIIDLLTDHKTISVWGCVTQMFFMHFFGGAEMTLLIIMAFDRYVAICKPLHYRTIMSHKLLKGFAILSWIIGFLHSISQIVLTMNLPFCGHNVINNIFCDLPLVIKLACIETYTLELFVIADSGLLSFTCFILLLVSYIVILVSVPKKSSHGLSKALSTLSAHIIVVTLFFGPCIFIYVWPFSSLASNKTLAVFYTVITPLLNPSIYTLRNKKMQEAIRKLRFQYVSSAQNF
In short: as §1

OR4M1 (Homo sapiens) = molecular target: T8, OR4M1 (Homo sapiens) (UniProt Q8NGD0)
T8 sequence (whole entry): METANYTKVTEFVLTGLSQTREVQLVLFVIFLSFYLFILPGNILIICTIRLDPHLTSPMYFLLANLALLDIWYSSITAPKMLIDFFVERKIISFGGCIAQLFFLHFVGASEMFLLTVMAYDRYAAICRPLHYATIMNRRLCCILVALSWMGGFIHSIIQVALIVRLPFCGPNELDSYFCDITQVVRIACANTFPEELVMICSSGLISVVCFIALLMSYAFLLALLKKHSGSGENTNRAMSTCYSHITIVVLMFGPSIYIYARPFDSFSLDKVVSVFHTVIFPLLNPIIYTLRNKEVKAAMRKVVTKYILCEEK
In short: as §1

OR4M2 (Homo sapiens) = molecular target: T9, OR4M2 (Homo sapiens) (UniProt Q8NGB6)
T9 sequence (whole entry): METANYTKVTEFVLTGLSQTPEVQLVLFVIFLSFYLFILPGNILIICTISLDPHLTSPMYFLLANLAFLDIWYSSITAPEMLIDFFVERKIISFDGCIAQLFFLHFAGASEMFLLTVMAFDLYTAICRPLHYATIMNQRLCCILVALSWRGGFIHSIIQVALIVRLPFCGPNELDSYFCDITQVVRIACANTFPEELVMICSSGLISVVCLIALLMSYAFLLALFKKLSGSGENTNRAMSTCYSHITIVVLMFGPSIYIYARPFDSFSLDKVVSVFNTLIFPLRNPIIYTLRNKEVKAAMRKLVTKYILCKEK
In short: as §1

OR4N2 (Homo sapiens) = molecular target: T10, OR4N2 (Homo sapiens) (UniProt Q8NGD1)
T10 sequence (whole entry): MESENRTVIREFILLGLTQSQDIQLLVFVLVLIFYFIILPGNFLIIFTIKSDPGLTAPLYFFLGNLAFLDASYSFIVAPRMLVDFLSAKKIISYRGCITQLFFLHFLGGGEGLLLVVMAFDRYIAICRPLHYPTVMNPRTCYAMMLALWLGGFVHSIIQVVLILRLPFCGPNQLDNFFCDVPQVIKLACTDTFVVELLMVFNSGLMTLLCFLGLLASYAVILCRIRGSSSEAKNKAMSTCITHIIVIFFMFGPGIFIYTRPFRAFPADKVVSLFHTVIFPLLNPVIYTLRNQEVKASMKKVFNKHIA
In short: as §1

OR4K1 R304H = test system: T11, OR4K1 R304H
T11 sequence (whole entry): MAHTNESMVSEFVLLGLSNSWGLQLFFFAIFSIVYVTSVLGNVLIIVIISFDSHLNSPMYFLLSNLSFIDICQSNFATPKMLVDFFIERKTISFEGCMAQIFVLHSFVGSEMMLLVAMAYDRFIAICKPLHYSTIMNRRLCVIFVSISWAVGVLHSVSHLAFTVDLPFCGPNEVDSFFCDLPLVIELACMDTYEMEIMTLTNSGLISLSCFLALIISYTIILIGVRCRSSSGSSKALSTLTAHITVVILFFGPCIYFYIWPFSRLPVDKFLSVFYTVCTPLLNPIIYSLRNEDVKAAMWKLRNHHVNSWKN
In short: as §1

OR4K2 = test system: T12, OR4K2
T12 sequence (whole entry): T5 sequence (whole entry) with N307I
In short: as §1

OR4KF = test system: T13, OR4KF
T13 sequence (whole entry): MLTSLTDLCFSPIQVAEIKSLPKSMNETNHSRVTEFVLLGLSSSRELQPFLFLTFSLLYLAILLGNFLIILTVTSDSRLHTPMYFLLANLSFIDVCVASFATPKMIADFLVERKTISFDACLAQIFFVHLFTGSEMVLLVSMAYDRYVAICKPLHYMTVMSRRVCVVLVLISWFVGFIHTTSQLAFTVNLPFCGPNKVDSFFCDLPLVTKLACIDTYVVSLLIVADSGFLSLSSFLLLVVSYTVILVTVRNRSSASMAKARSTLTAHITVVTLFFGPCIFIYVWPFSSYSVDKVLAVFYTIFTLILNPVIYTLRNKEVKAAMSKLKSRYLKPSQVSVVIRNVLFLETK
In short: as §1

OR4KH = test system: T14, OR4KH
T14 sequence (whole entry): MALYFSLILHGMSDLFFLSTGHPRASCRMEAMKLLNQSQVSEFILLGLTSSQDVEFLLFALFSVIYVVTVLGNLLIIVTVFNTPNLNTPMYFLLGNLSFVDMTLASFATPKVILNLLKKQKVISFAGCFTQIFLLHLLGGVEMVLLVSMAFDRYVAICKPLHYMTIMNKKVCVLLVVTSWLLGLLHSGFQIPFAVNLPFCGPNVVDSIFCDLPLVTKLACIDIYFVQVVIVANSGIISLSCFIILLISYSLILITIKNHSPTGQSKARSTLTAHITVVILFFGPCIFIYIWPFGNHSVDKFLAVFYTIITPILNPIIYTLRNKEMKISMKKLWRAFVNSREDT
In short: as §1

OR4L1 = test system: T15, OR4L1
T15 sequence (whole entry): T7 sequence (whole entry) with R52S
In short: as §1

OR4M1 H277N V279L L284H = test system: T16, OR4M1 H277N V279L L284H
T16 sequence (whole entry): T8 sequence (whole entry) with H277N, V279L, L284H
In short: as §1

OR4N2 A57V I76T = test system: T17, OR4N2 A57V I76T
T17 sequence (whole entry): T10 sequence (whole entry) with A57V, I76T
In short: as §1

OR4N2 R260C F279L R290H = test system: T18, OR4N2 R260C F279L R290H
T18 sequence (whole entry): T10 sequence (whole entry) with R260C, F279L, R290H
In short: as §1

OR4K3 (Homo sapiens) = OR4K3 (Homo sapiens) (UniProt Q96R72)
In short: as §1

OR4M2B (Homo sapiens) = OR4M2B (Homo sapiens) (UniProt A0A0X1KG70)
In short: as §1

Measured: odorant receptor agonist call;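 also: active if original authors judged signal statistically different from baseline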

Sequence of OR4K3 (Homo sapiens) (Q96R72 whole entry): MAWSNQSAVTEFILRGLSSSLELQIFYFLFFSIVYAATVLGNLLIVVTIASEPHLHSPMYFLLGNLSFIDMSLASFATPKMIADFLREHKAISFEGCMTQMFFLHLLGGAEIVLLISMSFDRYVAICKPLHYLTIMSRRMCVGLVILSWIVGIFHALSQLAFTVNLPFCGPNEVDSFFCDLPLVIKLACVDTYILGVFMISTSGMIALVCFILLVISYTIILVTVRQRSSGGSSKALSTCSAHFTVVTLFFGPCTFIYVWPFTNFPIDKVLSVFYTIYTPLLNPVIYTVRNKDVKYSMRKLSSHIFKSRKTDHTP
Sequence of OR4M2B (Homo sapiens) (A0A0X1KG70 whole entry): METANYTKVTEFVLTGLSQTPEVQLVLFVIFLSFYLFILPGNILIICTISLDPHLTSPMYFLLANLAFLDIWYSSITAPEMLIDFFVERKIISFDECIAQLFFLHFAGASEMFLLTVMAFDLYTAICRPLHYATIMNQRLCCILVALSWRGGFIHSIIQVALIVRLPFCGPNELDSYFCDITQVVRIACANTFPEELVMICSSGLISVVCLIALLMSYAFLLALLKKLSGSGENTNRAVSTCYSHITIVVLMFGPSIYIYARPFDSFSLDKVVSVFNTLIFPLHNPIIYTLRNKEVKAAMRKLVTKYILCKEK

CCCCCC(=O)C(C)C(C)=O (stereo not drawn)
inactive: OR4K13 (Homo sapiens) | OR4K14 (Homo sapiens) | OR4K15 (Homo sapiens) | OR4K17 (Homo sapiens) | OR4K2 (Homo sapiens) | OR4K5 (Homo sapiens) | OR4L1 (Homo sapiens) | OR4M1 (Homo sapiens) | OR4M2 (Homo sapiens) | OR4N2 (Homo sapiens)

CCCC(S)CCOC(C)=O (stereo not drawn)
not listed: OR4K15 (Homo sapiens) | OR4K17 (Homo sapiens) | OR4K3 (Homo sapiens) | OR4M2B (Homo sapiens)
inactive: all other assays above

CCC1OC(C)=C(O)C1=O (stereo not drawn)
not listed: OR4K15 (Homo sapiens) | OR4K17 (Homo sapiens) | OR4K3 (Homo sapiens) | OR4M2B (Homo sapiens)
inactive: all other assays above

CC1=C(O)C(=O)C(C)O1 (stereo not drawn)
not listed: OR4K15 (Homo sapiens) | OR4K17 (Homo sapiens) | OR4K3 (Homo sapiens) | OR4M2B (Homo sapiens)
inactive: all other assays above

CC(=O)c1c(C)c([N+](=O)[O-])c(C(C)(C)C)c([N+](=O)[O-])c1C
not listed: OR4K1 R304H | OR4K2 | OR4KF | OR4KH | OR4L1 | OR4M1 H277N V279L L284H | OR4N2 A57V I76T | OR4N2 R260C F279L R290H
inactive: all other assays above

CC1CCCCCCCCCCCCC(=O)C1 (stereo not drawn)
not listed: OR4K1 R304H | OR4K2 | OR4KF | OR4KH | OR4L1 | OR4M1 H277N V279L L284H | OR4N2 A57V I76T | OR4N2 R260C F279L R290H
inactive: all other assays above

Cc1cnc(C)c(C)n1
not listed: OR4K15 (Homo sapiens) | OR4K17 (Homo sapiens) | OR4K3 (Homo sapiens) | OR4M2B (Homo sapiens)
inactive: all other assays above
